Data: PubChem BioAssay AID624104 (Broad Institute, 2012)
Activity calls are given as the source filed them.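 Rule for the calls: active = fitted curve reaches a 35% growth drop -35 below twice the top tested dose; inactive = activity in the wrong direction, or the rest.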

Columns and labels:
[1] = tested on: P. aeruginosa PAK mexAB-oprM, EDDHA, OD600 growth, 28 h; assay: mexAB-oprM mutant growth inhibition with EDDHA – PAK mexAB-OprM pump mutant, OD600, dry powder, set 2, dose response (AID 624104)
In short: (§1)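 Material: Diluted overnight bacterial culture | Compound dosing: Pin-transferred compound series, final 100 µM down to 15 nM | Times: 28 h at 30 °C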

[2] = as above; settings: P. aeruginosa PAK mexAB-oprM, EDDHA, OD600 growth, 28 h; at 100 µM (top of the series)
In short: as §1

Compound | AC35 [1] [µM] | activity change, negative = growth inhibition [2]
N#CC(c1cccc(Cl)n1)c1ccc(Cl)cc1F (configuration not stated) | 1.52 | –
CCCCC(C#N)c1ccc(F)cc1 (configuration not stated) | 33.5 | –
N#CC(c1ccc(Cl)cc1)c1ccccn1 (configuration not stated) | 5.72 | –
CCCCC(C#N)c1ccc(Cl)cn1 (configuration not stated) | 42.3 | –
COCCC(C#N)c1ccc(Cl)cc1 (configuration not stated) | 40.2 | –
COCCOCCC(C#N)c1ccc(Cl)cc1 (configuration not stated) | – | -10% (inactive)
N#CC(c1cccc(C(F)(F)F)n1)c1ccc(Cl)cc1F (configuration not stated) | 2.45 | –
COCCC(C#N)c1ccc(F)cc1 (configuration not stated) | 28.3 | –
COCCOCCC(C#N)c1ccc(F)cc1 (configuration not stated) | 5.24 | –
CCCCC(c1ccc(Cl)cc1)c1nn[nH]n1 (configuration not stated) | 25.2 | –
N#CC(c1ccc(Cl)cc1)c1cccc(C(F)(F)F)n1 (configuration not stated) | 1.45 | –
Clc1ccc(C(c2cccc(Cl)n2)c2nn[nH]n2)cc1 (configuration not stated) | – | 11.2% (inactive)
N#CC(c1ccc(F)cc1)c1cccc(C(F)(F)F)n1 (configuration not stated) | 0.839 | –
CN(C)CCCC(C#N)c1ccc(F)cc1 (configuration not stated) | 6.4 | –
CCCCC(C#N)c1ccc(F)cn1 (configuration not stated) | 18.7 | –
N#CC(c1ccc(C(F)(F)F)c(Cl)n1)c1ccccc1OC(F)(F)F (configuration not stated) | – | -25.9% (inactive)
N#CC(c1ccc(Cl)cc1)c1ncccc1Cl (configuration not stated) | 0.923 | –
N#CC(c1ccc(F)cc1)c1cccc(Cl)n1 (configuration not stated) | 2.09 | –
N#CC1c2ccc(Cl)cc2CCc2cccnc21 (configuration not stated) | 32.8 | –
N#Cc1cccc(C(C#N)c2ccc(F)cc2)n1 (configuration not stated) | 8.88 | –
CN(C)CCCC(C#N)c1ccc(Cl)cc1 (configuration not stated) | – | -0.114% (inactive)
N#CC(c1ccc(Cl)cc1)c1cccc(Cl)n1 (configuration not stated) | 1.97 | –
